Measured values as given in ChEMBL document CHEMBL3351252, “Design, synthesis, and structure-activity relationship studies of a series of [4-(4-carboxamidobutyl)]-1-arylpiperazines: insights into structural features contributing to dopamine D3 versus D2 receptor subtype selectivity” (J Med Chem, 2014).
The source made the active and inactive calls. The rule behind the calls is not given here.

How the values were obtained:
[1] = target: T1, D(2) dopamine receptor (Homo sapiens, UniProt P14416); assay: Inverse agonist activity at human D2LR expressed in CHO-K1 cells assessed as inhibition of basal activity by beta-galactosidase based beta-arrestin recruitment assay; format: cell-based
T1 sequence (P14416 whole entry, the tested form may be a part): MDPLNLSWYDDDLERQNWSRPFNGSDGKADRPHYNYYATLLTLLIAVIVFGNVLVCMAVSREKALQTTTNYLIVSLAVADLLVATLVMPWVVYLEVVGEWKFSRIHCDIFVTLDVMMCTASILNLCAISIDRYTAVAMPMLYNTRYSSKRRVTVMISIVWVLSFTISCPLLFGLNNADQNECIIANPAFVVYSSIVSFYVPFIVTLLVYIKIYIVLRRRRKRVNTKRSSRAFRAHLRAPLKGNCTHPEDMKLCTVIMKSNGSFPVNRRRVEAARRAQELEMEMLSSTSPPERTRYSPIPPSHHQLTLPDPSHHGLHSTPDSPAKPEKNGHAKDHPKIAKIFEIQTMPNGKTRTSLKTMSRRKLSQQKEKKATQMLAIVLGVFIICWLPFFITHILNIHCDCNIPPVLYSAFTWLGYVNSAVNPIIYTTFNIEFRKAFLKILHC
Summary of the method: (§1)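 CHO-K1 cells expressing human D2L receptor, β-arrestin/β-galactosidase fragment-complementation assay. Cells plated 2500/well and grown 48 h at 37 °C. Test compounds given at 11 half-log points from 5 μM, 120 min at 37 °C. Detection reagent added and chemiluminescence read. Results given as % stimulation or inhibition of basal luminescence. Compounds counterscreened for β-gal inhibition.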

[2] = target: T1, D(2) dopamine receptor; assay: Agonist activity at human D2LR expressed in CHO-K1 cells assessed as stimulation of basal activity by beta-galactosidase based beta-arrestin recruitment assay; format: cell-based; summary of the method: as §1
[3] = target: T2, D(3) dopamine receptor (Homo sapiens, UniProt P35462); assay: Antagonist activity against D3R in human U2OS cells assessed as inhibition of (+)-PD128907-induced beta-arrestin translocation by beta-galactosidase based beta-arrestin recruitment assay; format: cell-based
T2 sequence (P35462 whole entry): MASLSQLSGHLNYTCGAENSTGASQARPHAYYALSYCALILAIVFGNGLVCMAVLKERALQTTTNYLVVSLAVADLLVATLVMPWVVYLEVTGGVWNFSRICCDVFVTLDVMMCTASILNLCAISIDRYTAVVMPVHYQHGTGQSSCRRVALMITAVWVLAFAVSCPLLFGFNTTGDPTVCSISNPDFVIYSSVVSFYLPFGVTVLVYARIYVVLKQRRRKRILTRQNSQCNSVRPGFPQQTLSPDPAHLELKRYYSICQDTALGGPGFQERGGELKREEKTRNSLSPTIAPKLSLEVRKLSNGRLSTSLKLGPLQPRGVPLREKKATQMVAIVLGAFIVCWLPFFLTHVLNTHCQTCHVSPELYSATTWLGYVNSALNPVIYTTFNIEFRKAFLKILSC

[4] = target: T1, D(2) dopamine receptor; assay: Antagonist activity against human D2LR expressed in CHOK1 cells assessed as inhibition of pergolide-induced beta-arrestin translocation by beta-galactosidase based beta-arrestin recruitment assay; format: cell-based, CHO-K1
[5] = species on record: Homo sapiens; assay: Selectivity index, ratio of IC50 for human D2LR to IC50 for human D3R by beta-galactosidase based beta-arrestin recruitment assay
[6] = species on record: Homo sapiens; assay: Selectivity index, ratio of Ki for human D2LR to Ki or human D3R
[7] = target: T1, D(2) dopamine receptor; assay: Agonist activity at human D2R expressed in CHO cells assessed as stimulation of mitogenesis at 10 uM after 24 hrs by [3H]thymidine uptake assay relative to quinpirole; format: cell-based
Summary of the method: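 CHOp-D2 cells grown 48–72 h, then serum-starved 24 h. Exposed to 10 μM compound in serum-free α-MEM for 24 h at 37 °C. Pulsed 2 h with 0.25 μCi [3H]thymidine, trypsinized, filtered and counted. Stimulation expressed relative to maximal quinpirole. Two independent experiments.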

[8] = target: T2, D(3) dopamine receptor; conditions: CHO, 1 uM
[9] = target: T1, D(2) dopamine receptor; conditions: CHO, 1 uM
[10] = target: T2, D(3) dopamine receptor; conditions: CHO, 10 uM
[11] = target: T2, D(3) dopamine receptor; assay: Displacement of [125I]IABN from human D3R expressed in HEK293 cell membranes by gamma counting method
[12] = target: T1, D(2) dopamine receptor; assay: Displacement of [125I]IABN from human D2LR expressed in HEK293 cell membranes by gamma counting method
[13] = target: T1, D(2) dopamine receptor; assay: Agonist activity against human D2R expressed in HEK293 cells assessed as inhibition of forskolin-induced adenyl cyclase activity at 10 times Ki relative to quinpirole; format: functional, cell-based
Summary of the method: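 Whole HEK 293 cells expressing human D2R, prelabelled with [2,8-3H]adenine for 75 min at 37 °C, then given 0.1 mM IBMX. […] Stopped with TCA. [3H]cAMP separated on Dowex/alumina. Inhibition normalized to 1 μM quinpirole. Mean ± SEM of ≥3 experiments.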

[14] = target: T1, D(2) dopamine receptor; assay: Antagonist activity against human D2R expressed in CHO cells assessed as inhibition of quinpirole-induced mitogenesis after 24 hrs by [3H]thymidine uptake assay; format: cell-based
Summary of the method: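 Serum-starved CHOp-D2 or CHOp-D3 cells given serial dilutions of test compound plus quinpirole (30 nM final). Incubated at 37 °C for 24 h (D2) or 16 h (D3). Then 2 h [3H]thymidine pulse, filtration and counting.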

[15] = target: T2, D(3) dopamine receptor; assay: Inverse agonist activity at D3R in human U2OS cells assessed as inhibition of basal activity at 500 nM by beta-galactosidase based beta-arrestin recruitment assay; format: cell-based

Row | Structure (SMILES) | inhibition [1] | Activity [2] | IC50 [3] [nM] | IC50 [4] [nM] | Ratio IC50 [5] | Ratio Ki [6] | Activity [7] [%] | Ki [11] [nM] | Ki [12] [nM] | inhibition [13] [%] | IC50 [14] [nM] | inhibition [15] [%] | inhibition [8] [%] | inhibition [9] [%] | inhibition [10] [%]
1 | CC(C)(C)c1nc(N2CCN(CCCCNC(=O)c3cn4ccncc4n3)CC2)cc(C(F)(F)F)n1 | inactive | inactive | 0.3 | 49 | 163 | 56 | < 20 | – | – | – | – | – | < 30 | < 30 | 40
2 | O=C(NCCCCN1CCN(c2cccc(C(F)(F)F)c2)CC1)c1cn2ccccc2n1 | inactive | inactive | 1.8 | 60 | 33 | 56 | – | 2.9 | 162 | 32 | – | – | – | – | –
3 | CC(C)(C)c1cc(N2CCN(CCCCNC(=O)c3cn4ccccc4n3)CC2)nc(C(C)(C)C)n1 | – | – | – | – | – | 19 | – | – | – | – | – | – | – | – | –
4 | O=C(NCCCCN1CCN(c2ncnc3ccccc23)CC1)c1cn2ccccc2n1 | inactive | inactive | 409 | 248 | 0.6 | 4.5 | – | – | – | 19 | – | – | – | – | –
5 | CN(C)Cc1c(C(=O)NCCCCN2CCN(c3cc(C(F)(F)F)nc(C(C)(C)C)n3)CC2)[nH]c2ccccc12 | – | – | 14 | 311 | 22 | 21 | – | 25 | 527 | – | – | < 21 | – | – | –
6 | CC(C)(C)c1nc(N2CCN(CCCCNC(=O)c3nc4ccccc4[nH]3)CC2)cc(C(F)(F)F)n1 | inactive | inactive | 8.5 | 301 | 35 | 78 | < 20 | 4.3 | 336 | 5.6 | 490 | – | – | – | –

Second part, led by results:

Row | inhibition [1] | Activity [2] | IC50 [3] [nM] | IC50 [4] [nM] | Ratio IC50 [5] | Ratio Ki [6] | Activity [7] [%] | Ki [11] [nM] | Ki [12] [nM] | inhibition [13] [%] | IC50 [14] [nM] | inhibition [15] [%] | Structure (SMILES) | inhibition [8] [%] | inhibition [9] [%] | inhibition [10] [%]
7 | – | – | – | – | – | 11 | – | 124 | 1300 | – | – | – | CC(C)(C)c1cc(N2CCN(CCCCNC(=O)c3cn4ccccc4n3)CC2)cc(C(C)(C)C)c1 | – | – | –
8 | inactive | inactive | 52 | 161 | 3.1 | 29 | – | 20 | – | 1.4 | – | – | O=C(NCCCCN1CCN(c2ccnc3ccccc23)CC1)c1cn2ccccc2n1 | – | – | –
9 | inactive | inactive | 0.7 | 6.6 | 9.4 | 5.4 | < 20 | 3.5 | 19 | 25 | 26 | – | COc1ccccc1N1CCN(CCCCNC(=O)c2cn3ccccc3n2)CC1 | – | – | –
10 | – | – | – | – | – | 12 | – | 2010 | 24900 | – | – | – | Cc1nc(N2CCN(CCCCNC(=O)c3cn4ccccc4n3)CC2)cc(C(F)(F)F)n1 | – | – | –
11 | – | – | – | – | – | 14 | – | 35 | 481 | – | – | – | CC(C)(C)c1nc(N2CCN(CCCCNC(=O)c3sc4ncccc4c3N)CC2)cc(C(F)(F)F)n1 | – | – | –
12 | inactive | inactive | – | – | – | – | – | – | – | – | – | – | CC(C)(C)c1nc(N2CCN(CCCCNC(=O)[C@H]3CC[C@H](c4ccccc4)CC3)CC2)cc(C(F)(F)F)n1 | < 30 | < 30 | 40
